Autophagy mod = autophagy modulators in MEF cells, primary screen, imaging, high-content, MEF GFP-LC3; MEF GFP-LC3 puncta imaging; test concentration mostly 10 µM; calls only at 10 µM (by protocol); 190,000 compounds, 0.98% hits;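 active = percentage of spot-positive cells more than 3 SD above its plate mean, without a fluorescence outlier flag or 80% toxicity; inconclusive = no clear call, values can overlap the other calls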;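 note: spot-positive cell cutoff set from DMSO-treated cells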
zVAD death inh = inhibitors of zVAD-triggered necroptosis, primary screen, L929 cells; viability rescue, % at 10 µM; L929 zVAD necroptosis rescue, ATP luminescence, 24 h; with zVAD 60 µM; AID 1377, 2008; 220,000 compounds, 0.38% hits;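 active = activation, scaled between plate controls, above about 75%, limit read from the data; inactive = activation under that limit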;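 note: 0% = zVAD with DMSO and 100% = DMSO alone without zVAD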
TNF death inh = inhibitors of TNF-alpha triggered necroptosis, primary screen, cell-based, Jurkat FADD-/-, single concentration; Jurkat FADD-/- TNF necroptosis rescue, ATP luminescence, 24 h; 0 = TNF only, 100 = no-TNF cells; activation (protection from cell death), % at 10 µM; AID 463075, 2010; 220,000 compounds, 0.068% hits;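 active = activation, meaning protection from cell death, of at least 50% relative to plate controls; inactive = activation below 50%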;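 note: necroptosis triggered by 40 ng/mL TNF-alpha added together with compound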
Furin inh = human furin inhibitors, primary screen, biochemical, fluorescence intensity; 220,000 compounds, 0.061% hits; purified furin, fluorogenic substrate cleavage; P09958; inhibition, % at 20 µM or 30 µM; AID 463115, 2010; in the data active = inhibition above about 25%
HSV augment = enhancers of HSV replication in host cells, fold increase, host cell viability. HSV replication augmentation in cells. maximum fold increase. 220,000 compounds, 0.005% hits; in the data active = maximum fold increase above about 1.5; inconclusive = no clear call, values can overlap the other calls; tested in PC3 cells
Dynein transport = inhibitors of GR-EGFP nuclear translocation, primary screen, dynein cargo transport inhibitor project, imaging, high-content, 3617.4 mouse cells | test concentration mostly 20 µM; stimulated with dexamethasone, 1 µM; hits give low values | z-score, hits read low | 220,000 compounds, 0.47% hits | AID 1381, 2008;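 active = plate z-score of nuclear minus cytoplasmic receptor signal below a set negative limit, without overly bright fluorescence or cell loss, cut at about -3.5 in these data, passing the limit was not always enough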;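 note: z-score of nuclear minus cytoplasmic ring GR-EGFP intensity difference per well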
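Also added – dexamethasone, 1.0 µM final · Buffer or medium – tet-free, stripped-serum medium · Schedule – induction 48 h, compound 1 h, agonist 30 min · Detection – formaldehyde fixation, Hoechst nuclear stain, 10x automated fluorescence imaging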
zVAD death conf = inhibitors of zVAD-triggered necroptosis in L929, confirmation, L929 cells, duplicate runs. activation (protection from necroptosis), % at 10 µM. L929 zVAD-induced necroptosis rescue, ATP luminescence, 24 h. shares compounds with zVAD death inh. 760 compounds, 16% hits;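 active = mean protection from necroptosis of at least 50% over duplicate tests; inactive = mean protection below 50%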;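 note: 0% = cells with zVAD alone and 100% = vehicle cells without zVAD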
Starred values were filed as active, the others as inactive; i = inactive; ? = inconclusive; . = not tested or not shown; + = active, no number. Rows were chosen to be rich in hits. Some 1.8% of all compounds tested hit in one or more screens of this group.

SMILES	Autophagy mod	zVAD death inh	TNF death inh	Furin inh	HSV augment	Dynein transport	zVAD death conf
CN(C)C=NC(=O)/C(C#N)=C1\CCc2ccccc2N1	i	83*	15	2	i	1.6	6
NC(=S)NC(=O)/C=C/c1ccccc1	i	83*	19	-32	i	-0.15	1
COc1ccc(C2CC(c3ccc4ccccc4c3)=NN2C(=O)CNC2CCCCC2)cc1 (stereo not given)	+	1	4	-18	i	0.72	.
O=C(OCn1ncc(Cl)c(Cl)c1=O)c1ccc(F)cc1	i	78*	-25	-18	i	-2.9	53*
Nc1[nH]nc2ncc3cc4ccccc4nc3c12	i	82*	-3	-16	i	0.88	37
Cc1nc(N)c2c(Cc3cccc4ccccc34)nn(C(C)(C)C)c2n1	.	.	.	.	i	.	.
COc1ccc(C2N(Cc3ccccc3)CCN2Cc2ccccc2)cc1[N+](=O)[O-]	+	-1	0	-12	i	0.94	.
Cn1c(C(=O)NCCCN2CCCCCC2)cc2c(=O)n(C)c3ccccc3c21	.	83*	3	-20	i	3.3	39
Cc1ccc2nc(/C(C#N)=C\c3ccc(Oc4ccc(C(F)(F)F)cc4[N+](=O)[O-])cc3)[nH]c2c1	i	-1	0	3	i	2.1	.
O=C(O)CCn1c(-c2ccccc2)cc2ccccc21	i	2	0	-24	i	-0.6	.
Cc1ccc(CNS(=O)(=O)c2ccc3c(c2)CCN3C(=O)CCCC(=O)O)cc1	i	1	1	-16	i	-1.1	.
CC1(C)[C@@H](O)CC[C@]2(C)C3C(O)C=C4[C@H]5C[C@@](C)(C(=O)O)CC[C@]5(C)CC[C@]4(C)[C@]3(C)CC[C@@H]12 (stereo not given in full)	.	1	2	-29	i	0.31	.
CC1CCc2nc(NC(=O)C3CC3)sc2C1 (stereo not given)	i	78*	0	-13	i	3.8	29
CNS(=O)(=O)c1ccc2c(c1)NC(=O)C1CCCN21 (stereo not given)	i	1	2	-18	i	0.59	.
Cc1cccc(Nc2ncnc(N)c2[N+](=O)[O-])n1	i	2	-1	-22	i	0.39	.
N#C/C(=C(\O)c1ccco1)c1ccccn1	i	105*	29	-21	i	-0.59	57*
O=C(Cn1cc(C(F)(F)F)cc(Cl)c1=O)NCCc1ccccc1	i	0	2	-13	i	0.56	.
Cc1ccc(C2CC(=O)NC(SCC(=O)Nc3nccs3)=C2C#N)cc1 (stereo not given)	i	96*	92*	-20	i	-0.17	85*
COc1ccc(/C=N\NC(=O)CCN2CCN(c3ccccc3)CC2)cc1OC	i	0	-3	-18	i	-0.44	.
CC(=O)Nc1ccc(Nc2c3c4c(cccc4n(C)c2=O)C(=O)c2ccccc2-3)cc1	i	0	-2	-17	?	2	.
Cc1onc(-c2ccc(Cl)cc2)c1-c1ccnc(SCC(=O)Nc2ccc(C(C)C)cc2)n1	.	2	4	-4	i	2.4	.
Fc1ccccc1-c1ccc(/C=N/Nc2nc3ccccc3[nH]2)o1	i	1	-2	-13	i	-0.64	.
O=C(Cc1ccccc1)Nc1nnc(SCC(=O)NC2CCCC2)s1	i	1	2	-22	i	0.58	.
Cc1cc(=O)[nH]c(SCC(=O)Nc2ccccc2[N+](=O)[O-])n1	.	1	-1	-11	i	-0.51	.
C(=N\Nc1nc2ccccc2s1)/c1ccco1	i	94*	17	-1	i	-0.77	49
CCOc1ccc2nc(NC(=O)C3CCCN(S(=O)(=O)c4cccs4)C3)sc2c1 (stereo not given)	i	88*	1	-25	i	-0.64	5
N#CCOc1ccc2oc(-c3ccco3)cc(=O)c2c1	i	76*	-2	-25	i	-0.35	1
